Published values of several laboratories.
Each line is one published result; the experiments were not run side by side.
Target: Ephrin type-A receptor 3 (EPHA3, Homo sapiens, UniProt P29320)
One construct used (P29320 21-983): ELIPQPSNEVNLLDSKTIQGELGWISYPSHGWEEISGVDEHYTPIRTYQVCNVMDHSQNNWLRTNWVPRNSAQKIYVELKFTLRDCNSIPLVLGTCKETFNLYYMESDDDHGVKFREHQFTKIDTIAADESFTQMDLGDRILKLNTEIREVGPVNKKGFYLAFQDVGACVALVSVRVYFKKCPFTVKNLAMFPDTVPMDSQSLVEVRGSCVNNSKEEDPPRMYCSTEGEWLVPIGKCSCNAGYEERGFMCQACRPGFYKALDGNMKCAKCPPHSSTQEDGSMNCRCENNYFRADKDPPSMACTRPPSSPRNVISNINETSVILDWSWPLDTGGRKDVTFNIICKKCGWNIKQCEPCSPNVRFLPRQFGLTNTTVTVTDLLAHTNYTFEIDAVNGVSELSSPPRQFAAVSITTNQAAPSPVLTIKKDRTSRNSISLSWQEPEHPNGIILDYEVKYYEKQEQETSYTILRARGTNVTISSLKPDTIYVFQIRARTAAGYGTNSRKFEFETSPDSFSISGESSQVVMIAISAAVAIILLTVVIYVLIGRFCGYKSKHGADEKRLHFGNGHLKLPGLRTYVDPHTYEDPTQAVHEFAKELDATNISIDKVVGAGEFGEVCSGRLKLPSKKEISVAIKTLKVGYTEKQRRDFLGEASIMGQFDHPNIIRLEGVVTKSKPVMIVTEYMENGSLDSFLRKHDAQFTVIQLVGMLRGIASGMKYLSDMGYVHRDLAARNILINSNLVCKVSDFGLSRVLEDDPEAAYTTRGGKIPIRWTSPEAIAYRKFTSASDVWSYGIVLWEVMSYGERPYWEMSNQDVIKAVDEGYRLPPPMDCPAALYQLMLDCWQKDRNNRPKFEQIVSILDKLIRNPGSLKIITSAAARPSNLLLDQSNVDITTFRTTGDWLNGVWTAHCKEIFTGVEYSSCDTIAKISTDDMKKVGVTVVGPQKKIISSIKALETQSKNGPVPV

The remaining binding of `Cn1cncc1[C@](O)(COc1ccc(C#N)cc1-c1ccc(OC(F)(F)F)cc1)c1ccc(C#N)cc1` is reported as 90% (cell-free assay, competition with immobilised ligand; 1 µM).
With `Cn1cc(-c2cc(F)cc(N3CCn4c(cc5c4CCCC5)C3=O)c2CO)cc(Nc2ccc(N3CCN(C4COC4)CC3)cn2)c1=O` the inhibition was 10% (enzyme activity, inhibitor; 0.1 µM).
The remaining binding of `Cc1nn(C)cc1-c1nc2c(N3CCN(Cc4ccc(Cl)cc4)CC3)c(Cl)cnc2[nH]1` is reported as 100% (binding, competition with immobilised ligand; 1 µM).
`COc1ncccc1-c1cnn2ccc(N3CCN(C(=O)OC(C)C)CC3)nc12` has a remaining binding of 83% (binding, competition with immobilised ligand; 1 µM).
`N#CC1(c2ccccn2)CCN(Cc2cc(C(=O)O)c(=O)n3ccccc23)CC1` gave a remaining binding of 75% (cell-free assay, competition with immobilised ligand; 1 µM).
With `Cn1cc(-c2cccc(N3CCc4c(sc5c4CC(C)(C)C5)C3=O)c2CO)cc(Nc2ccncn2)c1=O` the inhibition was -7% (enzyme activity, inhibitor; 1 µM).
`O=c1[nH]c2ccccc2n1C1CCN(Cc2ccc(-c3[nH]c4cc5ncnc5cc4nc3-c3ccccc3)cc2)CC1` has a remaining signal of 71.9% (cell-free assay; 0.5 µM).
`COc1cc(Nc2ncc(F)c(Nc3ccc4c(n3)NC(=O)C(C)(C)O4)n2)cc(OC)c1OC` has an inhibition of 90% (binding, competition with immobilised ligand; 10 µM).
The remaining activity of `CC(C)(C)c1cc(C=C(C#N)C#N)cc(Br)c1O` is reported as 102% (enzyme activity, inhibitor; 0.5 µM).
The remaining binding of `Nc1ncc(-c2nc(N3CCOCC3)nc(N3CCOCC3)n2)c(C(F)F)n1` is reported as 69% (cell-free assay, competition with immobilised ligand; 10 µM).
